Measured values reported in ChEMBL document CHEMBL4627381, “Licochalcone A Selectively Resensitizes ABCG2-Overexpressing Multidrug-Resistant Cancer Cells to Chemotherapeutic Drugs” (J Nat Prod, 2020).
The source made the active and inactive calls. The calls are words filed in the database; no cut-off is given here.

What was measured:
[1] = tested on: S1-M1-80; assay: Downregulation of ABCG2 expression in human S1-M1-80 cells at 0.5 to 3 uM incubated for 72 hrs by Western blot analysis; format: functional, cell-based
Method in brief: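 S1-M1–80 and H460-MX20 cells were treated with 0.5–3.0 μM or DMSO vehicle for 72 h, then run on SDS-PAGE and immunoblotted with BXP-21 (1:15000) for ABCG2. α-Tubulin (1:100000) served as loading control, with HRP goat anti-mouse secondary. Bands were quantified as mean ± SEM of three independent experiments.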

[2] = tested on: NCI-H460; assay: Effect on mitoxantrone-induced cytotoxicity against human H460 cells assessed as fold change in mitoxantrone IC50 at 0.5 uM after 72 hrs by MTT assay relative to mitoxantrone IC50; format: functional
Method in brief: (§1)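 Parental S1 colon and H460 lung cancer cells were exposed for 72 h to a mitoxantrone or topotecan concentration series, with or without modulator at 0.5–3.0 μM, and read by MTT. Fold-reversal is IC50 without modulator divided by IC50 with modulator, taken from dose-response curves of three independent experiments.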

[3] = tested on: NCI-H460; assay: Effect on mitoxantrone-induced cytotoxicity against human H460 cells assessed as fold change in mitoxantrone IC50 at 2 uM after 72 hrs by MTT assay relative to mitoxantrone IC50; format: functional; method in brief: as §1
[4] = tested on: HEK293; assay: Effect on topotecan-induced cytotoxicity against HEK293 cells assessed as fold change in topotecan IC50 at 2 uM after 72 hrs by CCK8 assay relative to topotecan IC50; format: cell-based; conditions: human, hek293, 72 h
Method in brief: (§2)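 Reversal assay in parental pcDNA-HEK293 and transfected HEK293 lines (ABCB1 for colchicine, ABCC1 for etoposide, ABCG2 for mitoxantrone/topotecan). Substrate drug series was given with or without nontoxic modulator (0.5, 1.0, 2.0 or 3.0 μM) for 72 h, with a CCK-8 read-out. Fold-reversal is substrate IC50 without modulator divided by IC50 with modulator. Three independent experiments.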

[5] = tested on: S1-M1-80; assay: Potentiation of topotecan-induced apoptosis in human S1-M1-80 cells harboring ABCG2 (unknown origin) assessed as late apoptotic cells at 10 uM incubated for 48 hrs by annexin V/propidium iodide staining based flow cytometry (reference value: 6%); format: functional
[6] = tested on: NCI-H460; assay: Effect on topotecan-induced cytotoxicity against human H460 cells assessed as fold change in topotecan IC50 at 2 uM after 72 hrs by MTT assay relative to topotecan IC50; format: functional; method in brief: as §1
[7] = tested on: HEK293; assay: Effect on topotecan-induced cytotoxicity against HEK293 cells assessed as fold change in topotecan IC50 at 1 uM after 72 hrs by CCK8 assay relative to topotecan IC50; format: cell-based; conditions: human, hek293, 72 h; method in brief: as §2
[8] = target: T1, Broad substrate specificity ATP-binding cassette transporter ABCG2 (Homo sapiens, UniProt Q9UNQ0); assay: Reversal of ABCG2 (unknown origin)-mediated multidrug resistance in human H460-MX20 cells assessed as fold change in topotecan IC50 at 0.5 uM after 72 hrs by MTT assay relative to topotecan IC50; format: cell-based
T1 sequence (Q9UNQ0 whole entry): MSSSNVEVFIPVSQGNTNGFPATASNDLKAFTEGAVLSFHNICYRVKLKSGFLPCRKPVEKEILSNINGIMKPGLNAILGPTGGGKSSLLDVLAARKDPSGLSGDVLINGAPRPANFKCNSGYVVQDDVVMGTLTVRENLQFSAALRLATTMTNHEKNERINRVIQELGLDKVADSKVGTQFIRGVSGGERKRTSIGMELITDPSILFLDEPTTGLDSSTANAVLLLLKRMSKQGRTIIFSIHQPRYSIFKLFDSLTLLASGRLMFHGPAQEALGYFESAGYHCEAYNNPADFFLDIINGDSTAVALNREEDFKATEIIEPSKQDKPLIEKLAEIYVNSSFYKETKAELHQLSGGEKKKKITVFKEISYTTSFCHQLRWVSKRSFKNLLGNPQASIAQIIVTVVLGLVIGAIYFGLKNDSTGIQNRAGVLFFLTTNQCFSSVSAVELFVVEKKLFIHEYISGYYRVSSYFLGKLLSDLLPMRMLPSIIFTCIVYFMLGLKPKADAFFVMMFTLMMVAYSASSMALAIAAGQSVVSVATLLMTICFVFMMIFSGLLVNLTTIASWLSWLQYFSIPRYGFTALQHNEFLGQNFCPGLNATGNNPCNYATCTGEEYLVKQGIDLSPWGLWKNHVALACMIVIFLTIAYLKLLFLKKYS
Method in brief: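 Cells held drug-free 7 days, seeded at 5000 per well for 24 h, then exposed 72 h to mitoxantrone or topotecan dilutions with DMSO (≤0.5%), LCA 0.5–3.0 μM, or Ko143 1.0 μM. Viability was read by MTT. IC50 came from fitted dose-response curves of three independent experiments. Fold-reversal = IC50 without modulator divided by IC50 with modulator.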

[9] = target: T1, Broad substrate specificity ATP-binding cassette transporter ABCG2; assay: Reversal of ABCG2 (unknown origin)-mediated multidrug resistance in human S1-M1-80 cells assessed as fold-change in mitoxantrone IC50 at 2 uM after 72 hrs by MTT assay relative to mitoxantrone IC50; format: cell-based; conditions: s1-m1-80, 72 h
Method in brief: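 MTT readout in S1-M1-80 colon cancer cells (mitoxantrone-selected, held in 80 μM mitoxantrone, then drug-free 7 days before assay). Cells were seeded at 5000/well for 24 h, then given increasing mitoxantrone or topotecan with DMSO or non-toxic modulator for 72 h at 37 °C. IC50 came from fitted dose-response curves (at least three independent experiments). Fold-reversal = IC50 without modulator ÷ IC50 with modulator.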

[10] = tested on: S1; assay: Induction of apoptosis in human S1 cells assessed as necrotic cells at 10 uM incubated for 48 hrs by annexin V/propidium iodide staining based flow cytometry (reference value: 0.2%); format: functional
Method in brief: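 S1 cells were exposed for 48 h to DMSO, 10 μM compound, 5 μM topotecan, or 5 μM topotecan plus 10 μM compound. They were then stained with 1.25 μg/mL annexin V–FITC and 0.1 mg/mL PI for 15 min at room temperature. 10000 cells per sample were analysed by flow cytometry; three independent experiments.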

[11] = target: Multidrug resistance-associated protein 1 (Homo sapiens, UniProt P33527); assay: Reversal of human ABCC1-mediated multidrug resistance in HEK293/MRP1 cells assessed as fold-change in etoposide IC50 at 1 uM after 72 hrs by CCK8 relative to etoposide IC50; format: cell-based
Chain of Multidrug resistance-associated protein 1 (P33527 whole entry): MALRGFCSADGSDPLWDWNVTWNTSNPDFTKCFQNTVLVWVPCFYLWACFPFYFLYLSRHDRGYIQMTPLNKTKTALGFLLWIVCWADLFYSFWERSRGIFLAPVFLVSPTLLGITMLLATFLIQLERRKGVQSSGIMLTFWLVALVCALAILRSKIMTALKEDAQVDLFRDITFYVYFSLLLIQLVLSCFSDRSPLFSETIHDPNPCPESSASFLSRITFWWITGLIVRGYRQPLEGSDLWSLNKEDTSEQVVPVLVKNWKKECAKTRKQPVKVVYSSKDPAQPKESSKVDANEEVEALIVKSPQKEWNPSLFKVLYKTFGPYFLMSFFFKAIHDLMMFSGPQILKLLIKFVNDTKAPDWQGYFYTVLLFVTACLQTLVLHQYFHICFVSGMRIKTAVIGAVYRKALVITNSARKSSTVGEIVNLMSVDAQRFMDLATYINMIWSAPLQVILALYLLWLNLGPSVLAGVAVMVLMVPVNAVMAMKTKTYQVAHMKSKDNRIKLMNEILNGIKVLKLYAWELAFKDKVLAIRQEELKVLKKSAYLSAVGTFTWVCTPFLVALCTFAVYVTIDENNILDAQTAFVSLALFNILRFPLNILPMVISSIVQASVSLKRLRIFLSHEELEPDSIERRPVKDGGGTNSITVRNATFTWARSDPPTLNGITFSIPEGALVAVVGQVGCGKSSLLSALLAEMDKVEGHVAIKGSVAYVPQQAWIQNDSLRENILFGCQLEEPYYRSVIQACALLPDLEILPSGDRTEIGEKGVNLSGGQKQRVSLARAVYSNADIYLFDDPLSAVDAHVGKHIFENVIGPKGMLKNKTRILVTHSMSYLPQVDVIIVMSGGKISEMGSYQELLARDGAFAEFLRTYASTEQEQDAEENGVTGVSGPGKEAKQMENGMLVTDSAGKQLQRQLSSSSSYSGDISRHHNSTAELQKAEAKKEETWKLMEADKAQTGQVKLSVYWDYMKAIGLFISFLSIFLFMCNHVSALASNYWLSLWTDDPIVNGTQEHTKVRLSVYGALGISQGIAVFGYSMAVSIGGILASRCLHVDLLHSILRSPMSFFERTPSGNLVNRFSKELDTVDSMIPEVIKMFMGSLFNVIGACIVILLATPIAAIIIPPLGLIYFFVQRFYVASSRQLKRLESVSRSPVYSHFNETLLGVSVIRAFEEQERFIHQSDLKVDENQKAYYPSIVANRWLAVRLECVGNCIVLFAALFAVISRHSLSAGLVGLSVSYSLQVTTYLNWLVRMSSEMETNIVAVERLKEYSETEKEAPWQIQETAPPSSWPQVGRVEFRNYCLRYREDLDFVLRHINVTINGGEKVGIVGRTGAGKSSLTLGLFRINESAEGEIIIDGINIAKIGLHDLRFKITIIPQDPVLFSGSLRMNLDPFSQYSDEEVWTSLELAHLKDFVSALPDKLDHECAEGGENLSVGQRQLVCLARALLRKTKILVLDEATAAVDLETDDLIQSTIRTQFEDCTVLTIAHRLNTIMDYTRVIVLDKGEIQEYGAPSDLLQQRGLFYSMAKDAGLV
Method in brief: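 Cells were seeded at 5000/well for 24 h, then given colchicine, etoposide, mitoxantrone or topotecan ± non-toxic modulator (0.5–3.0 μM) for 72 h, with DMSO up to 0.5%. IC50 came from fitted curves (mean ± SD, three experiments). Fold-reversal = IC50 without modulator ÷ IC50 with modulator.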

[12] = tested on: S1; assay: Effect on topotecan-induced cytotoxicity against human S1 cells assessed as fold change in topotecan IC50 at 1 uM after 72 hrs by MTT assay relative to topotecan IC50; format: functional; method in brief: as §1
[13] = tested on: NCI-H460; assay: Effect on mitoxantrone-induced cytotoxicity against human H460 cells assessed as fold change in mitoxantrone IC50 at 1 uM after 72 hrs by MTT assay relative to mitoxantrone IC50; format: functional; method in brief: as §1
[14] = tested on: S1; assay: Effect on topotecan-induced cytotoxicity against human S1 cells assessed as fold change in topotecan IC50 at 0.5 uM after 72 hrs by MTT assay relative to topotecan IC50; format: functional; method in brief: as §1

fold change (FC) [8]: 3.6
fold change (FC) [11]: 1.3
Compound: C=CC(C)(C)c1cc(/C=C/C(=O)c2ccc(O)cc2)c(OC)cc1O [LICOAGROCHACONE A]
Activity [1]: inactive
fold change (FC) [2]: 0.8
fold change (FC) [3]: 1.1
fold change (FC) [4]: 1
Activity [5]: 22.5%
fold change (FC) [6]: 1.7
fold change (FC) [7]: 1
fold change (FC) [9]: 28
Activity [10]: 0.2%
fold change (FC) [12]: 0.8
fold change (FC) [13]: 1.1
fold change (FC) [14]: 0.9
